Measured values reported in ChEMBL document CHEMBL2331178, “Novel pyridinone derivatives as non-nucleoside reverse transcriptase inhibitors (NNRTIs) with high potency against NNRTI-resistant HIV-1 strains” (J Med Chem, 2013).

Experiments:
[1] = target: Human immunodeficiency virus type 1 reverse transcriptase (Human immunodeficiency virus 1, UniProt Q72547); assay: Inhibition of HIV1 reverse transcriptase after 1 hr by colorimetric assay
In short: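 Purified recombinant wild-type RT with poly(rA)/oligo(dT)16 template-primer and serial inhibitor concentrations. Incubated 1 h at 37 °C. Incorporated biotin detected with streptavidin-alkaline phosphatase and PNPP (30 min, 37 °C), read colorimetrically.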

[2] = tested on: Human immunodeficiency virus 1; assay: Antiviral activity against NNRTI-resistant Human immunodeficiency virus 1 A17 double mutant infected in human MT4 cells assessed decrease in p24 level after 7 days by ELISA; format: functional, organism-based; conditions: Human immunodeficiency virus 1, A17, MT4, 168 h
In short: (§1)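 MT4 cells (4×10^4/well) were infected with 200 TCID50 HIV-1 and held 2 h at 37 °C, then serially diluted compound was added. […] The K103N and Y181C viruses came from transfecting RT-mutant plasmids into 293T/17 cells.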

[3] = Cytotoxicity against human TZM-bl cells; format: cell-based
[4] = Selectivity index, ratio of CC50 for human TZM-bl cells to EC50 for Human immunodeficiency virus 1 A17 infected in human TZM-bl cells; format: toxicity, cell-based; conditions: read-out: Ratio CC50/EC50
[5] = Selectivity index, ratio of CC50 for human MT4 cells to EC50 for Human immunodeficiency virus 1 A17 infected in human MT4 cells; format: toxicity, cell-based; conditions: read-out: Ratio CC50/EC50
[6] = Cytotoxicity against human MT4 cells after 3 days by XTT assay; format: cell-based
In short: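 Graded compound concentrations added to MT4 cells (5×10^4/well) for 3 days at 37 °C. CCK-8 reagent then added for 4 h at 37 °C to develop the XTT formazan product, and absorbance read at 450 nm. CC50 derived from percent cytotoxicity.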

[7] = tested on: Human immunodeficiency virus 1; assay: Antiviral activity against Human immunodeficiency virus 1 SF33 infected in human MT4 cells assessed decrease in p24 level after 7 days by ELISA; format: functional, organism-based; conditions: Human immunodeficiency virus 1, SF33, MT4, 168 h
In short: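 MT4 cells (4×10^4/well) infected with 200 TCID50 of HIV-1 for 2 h at 37 °C, then serial dilutions of compound added. After 7 days at 37 °C, p24 measured in a commercial ELISA.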

[8] = tested on: Human immunodeficiency virus 1; assay: Antiviral activity against NNRTI-resistant Human immunodeficiency virus 1 A17 double mutant infected in human TZM-bl cells assessed decrease in p24 level after 7 days by ELISA; format: functional, organism-based; conditions: Human immunodeficiency virus 1, A17, TZM-bl, 168 h
[9] = Selectivity index, ratio of CC50 for human MT4 cells to EC50 for Human immunodeficiency virus 1 SF33 infected in human MT4 cells; format: toxicity, cell-based; conditions: read-out: Ratio CC50/EC50
[10] = Selectivity index, ratio of CC50 for human TZM-bl cells to EC50 for Human immunodeficiency virus 1 SF33 infected in human TZM-bl cells; format: toxicity, cell-based; conditions: read-out: Ratio CC50/EC50
[11] = tested on: Human immunodeficiency virus 1; assay: Antiviral activity against Human immunodeficiency virus 1 SF33 infected in human TZM-bl cells assessed decrease in p24 level after 7 days by ELISA; format: functional, organism-based; conditions: Human immunodeficiency virus 1, SF33, TZM-bl, 168 h
[12] = tested on: Human immunodeficiency virus 1; assay: Antiviral activity against NNRTI-resistant Human immunodeficiency virus 1 harboring reverse transcriptase Y181C mutation infected in human TZM-bl cells assessed decrease in p24 level after 7 days by ELISA; format: functional, organism-based; conditions: Human immunodeficiency virus 1, TZM-bl, 168 h
[13] = tested on: Human immunodeficiency virus 1; assay: Antiviral activity against NNRTI-resistant Human immunodeficiency virus 1 harboring reverse transcriptase K103N mutation infected in human TZM-bl cells assessed decrease in p24 level after 7 days by ELISA; format: functional, organism-based; conditions: Human immunodeficiency virus 1, TZM-bl, 168 h
[14] = tested on: Human immunodeficiency virus 1; assay: Antiviral activity against NNRTI-resistant Human immunodeficiency virus 1 harboring reverse transcriptase Y181C mutation infected in human MT4 cells assessed decrease in p24 level after 7 days by ELISA; format: functional, organism-based; conditions: Human immunodeficiency virus 1, MT4, 168 h; in short: as §1
[15] = tested on: Human immunodeficiency virus 1; assay: Antiviral activity against NNRTI-resistant Human immunodeficiency virus 1 harboring reverse transcriptase K103N mutation infected in human MT4 cells assessed decrease in p24 level after 7 days by ELISA; format: functional, organism-based; conditions: Human immunodeficiency virus 1, MT4, 168 h; in short: as §1
[16] = target: Human immunodeficiency virus type 1 reverse transcriptase (Human immunodeficiency virus 1) (UniProt Q72547); assay: Ratio of nevirapine IC50 to compound IC50 for HIV1 reverse transcriptase
[17] = target: Human immunodeficiency virus type 1 reverse transcriptase (Human immunodeficiency virus 1) (UniProt Q72547); assay: Ratio of TNK651 IC50 to compound IC50 for HIV1 reverse transcriptase

| SMILES | IC50 [1] [nM] | EC50 [2] [nM] | CC50 [3] [nM] | selectivity ratio [4] | selectivity ratio [5] | CC50 at 72 h [6] [nM] | EC50 [7] [nM] | EC50 [8] [nM] | selectivity ratio [9] | selectivity ratio [10] | EC50 [11] [nM] | also measured |
| --- | --- | --- | --- | --- | --- | --- | --- | --- | --- | --- | --- | --- |
| CCOC(=O)c1c(OC2CCCCC2)cc(Cc2ccccc2)[nH]c1=O | 81000 |  |  |  |  |  |  |  |  |  |  |  |
| CCOC(=O)c1c(OC2CC(C)CC(C)C2)cc(Cc2ccccc2)[nH]c1=O (mixture of isomers) | 73500 |  |  |  |  |  |  |  |  |  |  |  |
| CC(C)c1c(OC2CCCCC2C)cc(Cc2ccc(Cl)cc2)[nH]c1=O (mixture of isomers) | 160 | 10400 | 109000 | < 10 | 8 | 84000 | 10 | > 10000 | 8400 | 4720 | 23 |  |
| CC(C)c1c(O[C@H]2CCCC[C@H]2C)cc(CCc2ccccc2)[nH]c1=O (racemic) | 1310 | > 10000 | 189000 | < 18 | < 8 | 87900 | 68 | > 10000 | 1290 | 1390 | 136 |  |
| CC1CCCCC1Oc1cc(Cc2ccccc2)[nH]c(=O)c1I (mixture of isomers) | 590 |  |  |  |  |  |  |  |  |  |  |  |
| CCOC(=O)c1c(OC2CCCCC2C)cc(Cc2ccccc2)[nH]c1=O (mixture of isomers) | 5290 |  |  |  |  |  |  |  |  |  |  |  |
| CC(C)c1c(OC2CCCCC2C)cc(CCc2ccccc2)[nH]c1=O (mixture of isomers) | 10 | 2760 | 114000 | 191 | 73 | 201000 | 7 | 600 | 28800 | 3180 | 36 |  |
| CCOC(=O)c1c(OC2CCCCC2Cl)cc(Cc2ccccc2)[nH]c1=O (mixture of isomers) | > 100000 |  |  |  |  |  |  |  |  |  |  |  |
| CCOC(=O)c1c(OC2CCCC(C)C2)cc(Cc2ccccc2)[nH]c1=O (mixture of isomers) | 19800 |  |  |  |  |  |  |  |  |  |  |  |
| CC(C)c1c(OC2CCCCC2C)cc(Cc2ccccc2)[nH]c1=O (mixture of isomers) | 410 |  |  |  |  |  |  |  |  |  |  |  |
| Cc1ccc(Cc2cc(OC3CCCCC3C)c(C(C)C)c(=O)[nH]2)cc1 (mixture of isomers) | 59 | > 10000 | 99000 | < 9 | < 11 | 112000 | 6 | > 10000 | 18700 | 1740 | 57 |  |
| CC1CCCCC1Oc1cc(Cc2ccccc2)[nH]c(=O)c1Br (mixture of isomers) | 1210 |  |  |  |  |  |  |  |  |  |  |  |
| CCOC(=O)c1c(OC2CC(C)CC(C)(C)C2)cc(Cc2ccccc2)[nH]c1=O (mixture of isomers) | > 100000 |  |  |  |  |  |  |  |  |  |  |  |
| CCOC(=O)c1c(OC2CCCCCC2)cc(Cc2ccccc2)[nH]c1=O | > 100000 |  |  |  |  |  |  |  |  |  |  |  |
| CCOC(=O)c1c(OC2C(C)CCCC2C)cc(Cc2ccccc2)[nH]c1=O (mixture of isomers) | 37100 |  |  |  |  |  |  |  |  |  |  |  |
| CC(C)c1c(OC2CCCCC2C)cc(Cc2ccc(F)cc2)[nH]c1=O (mixture of isomers) | 130 | > 10000 | 74500 | < 7 | < 6 | 64600 | 23 | > 10000 | 2810 | 2860 | 26 |  |
| COc1ccc(Cc2cc(OC3CCCCC3C)c(C(C)C)c(=O)[nH]2)cc1 (mixture of isomers) | 33 | 479 | 132000 | < 13 | 155 | 74500 | 6 | > 10000 | 12400 | 26500 | 5 |  |
| CC1CCCCC1Oc1cc(CCc2ccccc2)[nH]c(=O)c1Br (mixture of isomers) | 650 | 4320 | 83100 | < 8 | 23 | 100000 | 3 | > 10000 | 33400 |  | 92 |  |
| Cc1ccnc2c1NC(=O)c1cccnc1N2C1CC1 [NEVIRAPINE] |  | > 10000 | 204000 |  |  |  |  | > 10000 |  |  | 190 | EC50 [12]: > 10000 nM; EC50 [13]: > 10000 nM; EC50 [14]: > 10000 nM; EC50 [15]: > 10000 nM |
| CC(C)c1c(O[C@H]2CCCC[C@@H]2C)cc(CCc2ccccc2)[nH]c1=O (racemic) | 3 | 90 | > 300000 | 2160 | > 3330 | > 300000 | 4 | 139 | > 75000 | > 33300 | 9 | Ratio IC50 [16]: 1480; EC50 [12]: 63 nM; EC50 [13]: 75 nM; Ratio IC50 [17]: 29; EC50 [14]: 190 nM; EC50 [15]: 18 nM |
| CCOC(=O)c1c(OC2CCCC2)cc(Cc2ccccc2)[nH]c1=O | > 100000 |  |  |  |  |  |  |  |  |  |  |  |
| CC1CCCCC1Oc1cc(CCc2ccccc2)[nH]c(=O)c1I (mixture of isomers) | 150 | 281 | > 300000 | 307 | > 1070 | > 300000 | 17 | 978 | > 17600 | > 5660 | 53 | EC50 [12]: 296 nM; EC50 [13]: 100 nM; EC50 [14]: 170 nM; EC50 [15]: 17 nM |
| CCOC(=O)c1c(OC2CCC(C)CC2)cc(Cc2ccccc2)[nH]c1=O (mixture of isomers) | 32900 |  |  |  |  |  |  |  |  |  |  |  |
| CCOC(=O)c1c(OC2CCCCC2C)cc(CCc2ccccc2)[nH]c1=O (mixture of isomers) | > 100000 |  |  |  |  |  |  |  |  |  |  |  |
| CC(C)c1c(Cc2ccccc2)n(COCc2ccccc2)c(=O)[nH]c1=O | 88 | > 10000 | 65800 | < 6 | < 8 |  |  | > 10000 |  | 2990 | 22 | EC50 [12]: > 10000 nM; EC50 [13]: > 10000 nM; EC50 [14]: > 10000 nM; EC50 [15]: 2400 nM |
| CC1CCCCC1Oc1cc(Cc2ccccc2)[nH]c(=O)c1 (mixture of isomers) | 59300 |  |  |  |  |  |  |  |  |  |  |  |
